Source: ChEMBL document CHEMBL1153420, “Discovery of novel 1-azoniabicyclo[2.2.2]octane muscarinic acetylcholine receptor antagonists” (J Med Chem, 2009)
Calls of active or inactive are those of the source. No cut-off for these calls is given here.

Key:
[1] = molecular target: T1, Muscarinic acetylcholine receptor M3 (Homo sapiens, UniProt P20309); assay: Antagonist activity at human muscarinic M3 receptor assessed as inhibition of carbachol-induced bronchus contraction; assay type: functional; settings: read-out: pA2 (converted)
Target sequence in this assay (P20309 whole entry): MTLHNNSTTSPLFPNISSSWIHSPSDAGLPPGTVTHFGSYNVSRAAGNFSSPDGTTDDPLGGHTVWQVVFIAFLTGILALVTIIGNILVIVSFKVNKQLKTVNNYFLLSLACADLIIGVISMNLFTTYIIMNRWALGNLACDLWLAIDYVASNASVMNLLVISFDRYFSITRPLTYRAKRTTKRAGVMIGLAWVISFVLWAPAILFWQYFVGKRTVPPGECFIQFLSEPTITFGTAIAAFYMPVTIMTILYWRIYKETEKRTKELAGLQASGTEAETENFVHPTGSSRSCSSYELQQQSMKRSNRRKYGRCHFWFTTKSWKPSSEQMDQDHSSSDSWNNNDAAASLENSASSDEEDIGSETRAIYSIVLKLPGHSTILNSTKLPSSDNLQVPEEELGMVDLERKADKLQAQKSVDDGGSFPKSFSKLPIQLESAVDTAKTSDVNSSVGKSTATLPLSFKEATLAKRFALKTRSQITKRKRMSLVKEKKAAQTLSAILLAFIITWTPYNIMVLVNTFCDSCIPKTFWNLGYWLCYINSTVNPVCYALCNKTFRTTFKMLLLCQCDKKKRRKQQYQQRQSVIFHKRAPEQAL

Mus musculus [2] = assay: Inhibition of methacholine-induced bronchoconstriction in intranasally single dosed conscious BALB/c mouse by plethysmography; assay type: functional
Mus musculus [3] = assay: Inhibition of methacholine-induced bronchoconstriction in intranasally single dosed conscious BALB/c mouse assessed as time to 50% loss of maximum protection at 0.5 ug by plethysmography; assay type: functional
Method in brief: (§1)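 Conscious mice dosed intranasally in 50 µL vehicle (10% DMSO), then methacholine challenge; barometric plethysmography measured enhanced pause (Penh) at times from 15 min to 96 h after dosing; duration taken as time to 50% loss of maximum protection.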

[4] = molecular target: T2, Muscarinic acetylcholine receptor M1 (Homo sapiens, UniProt P11229); assay: Antagonist activity at human cloned muscarinic M1 receptor expressed in CHO cells assessed as inhibition of acetylcholine-induced calcium mobilization by single concentration kinetic based-FLIPR assay; assay type: functional, cell-based; settings: read-out: pA2 (converted)
T2 sequence (P11229 whole entry): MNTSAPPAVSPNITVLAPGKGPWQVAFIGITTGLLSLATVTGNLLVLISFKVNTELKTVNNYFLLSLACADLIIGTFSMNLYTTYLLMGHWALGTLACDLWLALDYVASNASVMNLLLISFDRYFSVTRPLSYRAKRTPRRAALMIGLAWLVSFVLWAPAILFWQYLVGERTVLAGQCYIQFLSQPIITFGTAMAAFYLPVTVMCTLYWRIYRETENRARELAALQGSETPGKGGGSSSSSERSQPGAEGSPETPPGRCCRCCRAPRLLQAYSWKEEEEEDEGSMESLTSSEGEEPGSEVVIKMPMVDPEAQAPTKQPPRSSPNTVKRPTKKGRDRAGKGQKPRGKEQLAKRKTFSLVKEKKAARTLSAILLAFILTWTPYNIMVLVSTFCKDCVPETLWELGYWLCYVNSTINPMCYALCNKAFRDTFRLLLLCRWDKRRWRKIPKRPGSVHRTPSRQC

[5] = molecular target: T3, Muscarinic acetylcholine receptor M2 (Homo sapiens, UniProt P08172); assay: Antagonist activity at human cloned muscarinic M2 receptor expressed in CHO cells assessed as inhibition of acetylcholine-induced calcium mobilization by single concentration kinetic based-FLIPR assay; assay type: functional, cell-based; settings: read-out: pA2 (converted)
T3 sequence (P08172 whole entry): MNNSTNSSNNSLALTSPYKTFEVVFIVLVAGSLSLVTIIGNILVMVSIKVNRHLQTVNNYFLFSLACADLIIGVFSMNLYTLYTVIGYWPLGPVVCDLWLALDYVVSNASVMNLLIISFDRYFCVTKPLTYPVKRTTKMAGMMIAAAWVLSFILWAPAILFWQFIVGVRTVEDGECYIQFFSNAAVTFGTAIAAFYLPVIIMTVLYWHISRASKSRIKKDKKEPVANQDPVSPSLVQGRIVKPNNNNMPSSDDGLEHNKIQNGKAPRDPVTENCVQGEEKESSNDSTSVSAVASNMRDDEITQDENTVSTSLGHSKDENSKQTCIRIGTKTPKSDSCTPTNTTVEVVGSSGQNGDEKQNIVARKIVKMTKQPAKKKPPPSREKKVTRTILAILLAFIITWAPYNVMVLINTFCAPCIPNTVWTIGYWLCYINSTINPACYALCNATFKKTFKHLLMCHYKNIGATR

[6] = Clearance in rat plasma at 3.5 mg/kg, iv; assay type: ADME, organism-based; design: dose 3.5 mg/kg, route intravenous
Method in brief: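 Systemic plasma clearance in rat after intravenous dosing.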

[7] = molecular target: T1, Muscarinic acetylcholine receptor M3; assay: Antagonist activity at human muscarinic M3 receptor assessed as offset time for 50% of carbachol-induced human bronchus contraction to return at 10 nM; assay type: functional
Method in brief: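 Human bronchial strips (primary, secondary or tertiary airways, obtained at autopsy) were mounted in organ baths on force-displacement transducers. Strips were preincubated 2 h with 10 nM antagonist, then given increasing carbachol to […]. Antagonist was then removed and tissue superfused with carbachol-containing buffer while tension recovery was tracked. The result is minutes to 50% reversal of blockade (off t50).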
Target sequence in this assay (P20309 whole entry, looked up): as the sequence (P20309 whole entry) above

[8] = molecular target: T1, Muscarinic acetylcholine receptor M3; assay: Antagonist activity at human cloned muscarinic M3 receptor expressed in CHO cells assessed as inhibition of acetylcholine-induced calcium mobilization by FLIPR assay; assay type: functional, cell-based
Target sequence in this assay (P20309 whole entry): as the sequence (P20309 whole entry) above

[9] = molecular target: T2, Muscarinic acetylcholine receptor M1; assay: Displacement of [3H]N-methyl scopolamine from human cloned muscarinic M1 receptor expressed in CHO cells coexpressing Gqi5 by scintillation proximity assay; assay type: cell-based
Method in brief: (§2)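 Scintillation proximity assay on membranes from CHO cells expressing human M1, M2 or M3 receptors, competing against 0.5 nM [3H]-N-methyl scopolamine; Ki reported as mean of three independent assays.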

[10] = molecular target: T3, Muscarinic acetylcholine receptor M2; assay: Displacement of [3H]N-methyl scopolamine from human cloned muscarinic M2 receptor expressed in CHO cells coexpressing Gqi5 by scintillation proximity assay; assay type: cell-based; method in brief: as §2
[11] = molecular target: T1, Muscarinic acetylcholine receptor M3; assay: Displacement of [3H]N-methyl scopolamine from human cloned muscarinic M3 receptor expressed in CHO cells coexpressing Gqi5 by scintillation proximity assay; assay type: cell-based
Target sequence in this assay (P20309 whole entry): as the sequence (P20309 whole entry) above

[12] = molecular target: T1, Muscarinic acetylcholine receptor M3; assay: Antagonist activity at human cloned muscarinic M3 receptor expressed in CHO cells assessed as reversible inhibition of acetylcholine-induced calcium mobilization for 90 mins measured after 180 mins of washout period by FLIPR assay; assay type: functional, cell-based
Method in brief: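 CHO cells expressing cloned human M3 receptors were incubated 90 min with vehicle or 1.0, 10 or 100 nM compound, then washed out for 180 min with 18 buffer changes. Cells were then stimulated with ACh, and calcium mobilization was read by FLIPR. Reversibility was judged from ACh concentration-response curves against no-drug levels.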
Target sequence in this assay (P20309 whole entry, looked up): as the sequence (P20309 whole entry) above

[13] = molecular target: T1, Muscarinic acetylcholine receptor M3; assay: Antagonist activity at human cloned muscarinic M3 receptor expressed in CHO cells assessed as inhibition of acetylcholine-induced calcium mobilization by single concentration kinetic based-FLIPR assay; assay type: functional, cell-based; settings: read-out: pA2 (converted)
Target sequence in this assay (P20309 whole entry): as the sequence (P20309 whole entry) above

Mus musculus [14] = assay: Inhibition of methacholine-induced bronchoconstriction in intranasally single dosed conscious BALB/c mouse assessed as time to 50% loss of maximum protection at 0.05 ug by plethysmography; assay type: functional; method in brief: as §1
[15] = Clearance in rat plasma at 0.5 mg/kg, iv; assay type: ADME, organism-based; design: dose 0.5 mg/kg, route intravenous
Method in brief: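 Rats received a single intravenous dose of 0.5 mg/kg; systemic plasma clearance was reported in ml/min/kg.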

Row | SMILES | IC50 [8] [nM] | Kb [13] [nM] | further results
1 | OC(c1ccccc1)(c1ccccc1)C12CC[N+](CCCOc3ccccc3)(CC1)CC2.[Br-] | < 10 | – | Kb [1]: 1.26 nM; ED50 (Mus musculus [2]): 0.08 µg; Activity (Mus musculus [3]): 34 h; Kb [4]: 3.16 nM; Kb [5]: 1.26 nM; clearance [6]: 2.22 L/h/kg; Activity [7]: 57 min; Ki [9]: 0.64 nM; Ki [10]: 0.94 nM; Ki [11]: 0.13 nM; Activity [12]: inactive
2 | OC(c1ccccc1)(c1ccccc1)C1CC2CCN1CC2 (stereo not drawn) | 6600 | – | –
3 | N#Cc1ccc(COCC[N+]23CCC(C(O)(c4ccccc4)c4ccccc4)(CC2)CC3)cc1 | < 10 | 0.398 | –
4 | Cc1ccc(COCC[N+]23CCC(C(O)(c4ccccc4)c4ccccc4)(CC2)CC3)cc1 | < 10 | 0.0398 | –
5 | OC(c1ccccc1)(c1ccccc1)C1CN2CCC1CC2 (stereo not drawn) | 1100 | – | –
6 | OC(c1ccccc1)(c1ccccc1)C12CC[N+](CCOCc3ccccc3)(CC1)C2 | < 10 | 0.398 | –
7 | OC(CC1C[N+]2(CCc3ccccc3)CCC1CC2)(c1ccccc1)c1ccccc1 (stereo not drawn) | 122 | – | –
8 | CCC[N+]12CCC(C(O)(c3ccccc3)c3ccccc3)(CC1)CC2 | 208 | – | –
9 | N#CC(c1ccccc1)(c1ccccc1)C12CC[N+](CCOCc3ccccc3)(CC1)C2 | < 10 | 0.501 | –
10 | OCCC[N+]12CCC(C(O)(c3ccccc3)c3ccccc3)(CC1)CC2 | 29500 | – | –
11 | OCC[N+]12CCC(C(O)(c3ccccc3)c3ccccc3)(CC1)CC2 | 486 | – | –
12 | OC(c1ccccc1)(c1ccccc1)C12CC[N+](CCCCc3ccccc3)(CC1)CC2 | < 10 | 0.501 | –
13 | OC(CC1CN2CCC1CC2)(c1ccccc1)c1ccccc1 (stereo not drawn) | 145 | – | –
14 | NCC[N+]12CCC(C(O)(c3ccccc3)c3ccccc3)(CC1)CC2 | 850 | 0.398 | –
15 | COc1ccc(C(O)(c2ccc(OC)cc2)C23CC[N+](CCOCc4ccccc4)(CC2)CC3)cc1 | 36 | – | –
16 | C[N+]12CCC(C(O)(c3ccccc3)c3ccccc3)(CC1)CC2 | 935 | – | –
17 | OC(c1ccccc1)(c1ccccc1)C12CC[N+](CCOCc3ccccc3)(CC1)CC2.[Br-] [UMECLIDINIUM BROMIDE] | – | – | ED50 (Mus musculus [2]): 0.02 µg; Activity (Mus musculus [14]): >48 h; Kb [4]: 0.316 nM; Kb [5]: 0.0316 nM; clearance [15]: 5.52 L/h/kg; Activity [7]: 145 min; Ki [9]: 0.16 nM; Ki [10]: 0.15 nM; Activity [12]: Active
18 | Cc1cccc(COCC[N+]23CCC(C(O)(c4ccccc4)c4ccccc4)(CC2)CC3)c1 | < 10 | 0.1 | –
19 | COc1cccc(COCC[N+]23CCC(C(O)(c4ccccc4)c4ccccc4)(CC2)CC3)c1 | < 10 | 2 | –
20 | CC[N+]12CCC(C(O)(c3ccccc3)c3ccccc3)(CC1)CC2 | 104 | – | –
21 | OC(c1ccccc1)(c1ccccc1)C12CC[N+](CCOCc3ccc(F)cc3)(CC1)CC2 | < 10 | 0.0794 | –
22 | Cc1ccccc1COCC[N+]12CCC(C(O)(c3ccccc3)c3ccccc3)(CC1)CC2 | 13 | 3.98 | –

Row | SMILES | IC50 [8] [nM] | Kb [13] [nM] | further results
23 | OC(c1ccccc1)(c1ccccc1)C12CC[N+](CCOCc3ccc(Cl)cc3)(CC1)CC2 | < 10 | 0.0631 | –
24 | OC(c1ccccc1)(c1ccccc1)C12CC[N+](CCOc3ccccc3)(CC1)CC2 | < 10 | 0.794 | –
25 | CC(C)(C)c1ccc(COCC[N+]23CCC(C(O)(c4ccccc4)c4ccccc4)(CC2)CC3)cc1 | 39 | – | –
26 | COCCC[N+]12CCC(C(O)(c3ccccc3)c3ccccc3)(CC1)CC2 | 829 | – | –
27 | COCC[N+]12CCC(C(O)(c3ccccc3)c3ccccc3)(CC1)CC2 | 30 | – | –
28 | OC(c1ccccc1)(c1ccccc1)C12CC[N+](CC3CC3)(CC1)CC2 | 1960 | – | –
29 | OC(c1ccccc1)(c1ccccc1)C12CC[N+](CCOCc3cccc(F)c3)(CC1)CC2 | < 10 | 0.0251 | –
30 | OC(c1ccccc1)(c1ccccc1)C12CC[N+](CCOCc3ccc(Br)cc3)(CC1)CC2 | < 10 | 0.0398 | –
31 | OC(c1ccc(F)cc1)(c1ccc(F)cc1)C12CC[N+](CCOCc3ccccc3)(CC1)CC2 | < 10 | 0.0631 | –
32 | OC(c1ccccc1)(c1ccccc1)C12CC[N+](CCCCCOc3ccccc3)(CC1)CC2 | 306 | – | –
33 | Cc1ccc(C(O)(c2ccc(C)cc2)C23CC[N+](CCOCc4ccccc4)(CC2)CC3)cc1 | 12 | – | –
34 | OC(c1ccccc1)(c1ccccc1)C12CC[N+](CCOCc3ccccc3Br)(CC1)CC2 | 22 | 3.16 | –
35 | OC(c1ccccc1)(c1ccccc1)C12CC[N+](CCc3ccccc3)(CC1)CC2 | 87 | – | –
36 | OC(c1ccccc1)(c1ccccc1)C12CC[N+](CCOCc3cccc(Br)c3)(CC1)CC2 | < 10 | 0.126 | –
37 | CCCC[N+]12CCC(C(O)(c3ccccc3)c3ccccc3)(CC1)CC2 | 135 | – | –
38 | OC(c1ccccc1)(c1ccccc1)C12CC[N+](CCCCOc3ccccc3)(CC1)CC2 | 9.5 | 10 | –
39 | OC(c1cccc(F)c1)(c1cccc(F)c1)C12CC[N+](CCOCc3ccccc3)(CC1)CC2 | < 10 | 0.251 | –
40 | COc1cccc(C(O)(c2cccc(OC)c2)C23CC[N+](CCOCc4ccccc4)(CC2)CC3)c1 | 17 | – | –
41 | OC(c1ccccc1)(c1ccccc1)C12CC[N+](CCOCc3ccccc3F)(CC1)CC2 | < 10 | 0.0398 | –
42 | N#Cc1ccccc1COCC[N+]12CCC(C(O)(c3ccccc3)c3ccccc3)(CC1)CC2 | 5400 | – | –
43 | OC(c1ccccc1)(c1ccccc1)C1C[N+]2(CCc3ccccc3)CCC1CC2 (stereo not drawn) | 2820 | – | –
44 | OC(c1ccccc1)(c1ccccc1)C12CCN(CC1)CC2 | 1070 | – | –
